Test results reported in ChEMBL document CHEMBL5661979, “Pharmacological inhibition of BMK1 suppresses tumor growth through promyelocytic leukemia protein” (Cancer Cell, 2010).

Legend:
[1] = target: Tyrosine-protein kinase Lyn (Homo sapiens, UniProt P07948); test: Inhibition of LYN in human HeLa cells lysate pre incubated for 15 mins followed by ATP acyl phosphate probe addition and measured after 10 mins by LC-MS/MS analysis; assay type: subcellular
[2] = target: T1, Dual specificity mitogen-activated protein kinase kinase 5 (Homo sapiens) (UniProt Q13163); test: Inhibition of MAP2K5 in human HeLa cells lysate at 2 uM pre incubated for 15 mins followed by ADP acyl phosphate probe addition and measured after 10 mins by LC-MS/MS analysis relative to control; assay type: subcellular; conditions: time 25.0 min
T1 sequence (whole entry): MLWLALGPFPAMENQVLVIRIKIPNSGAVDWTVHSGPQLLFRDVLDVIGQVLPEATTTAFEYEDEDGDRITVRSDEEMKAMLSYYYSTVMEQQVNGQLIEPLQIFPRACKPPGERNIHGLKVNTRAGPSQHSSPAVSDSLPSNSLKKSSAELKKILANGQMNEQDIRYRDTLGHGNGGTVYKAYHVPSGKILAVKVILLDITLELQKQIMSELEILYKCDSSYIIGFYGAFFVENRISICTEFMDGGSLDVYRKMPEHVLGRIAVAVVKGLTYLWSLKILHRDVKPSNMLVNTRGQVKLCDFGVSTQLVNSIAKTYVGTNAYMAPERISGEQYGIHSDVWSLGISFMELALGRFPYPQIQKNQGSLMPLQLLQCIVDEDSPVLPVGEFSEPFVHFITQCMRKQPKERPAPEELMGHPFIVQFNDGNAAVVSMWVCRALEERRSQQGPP

[3] = target: Serine/threonine-protein kinase ATR (Homo sapiens, UniProt Q13535); test: Inhibition of ATR in human HeLa cells lysate at 2 uM pre incubated for 15 mins followed by ATP acyl phosphate probe addition and measured after 10 mins by LC-MS/MS analysis relative to control; assay type: subcellular; conditions: time 25.0 min
In short: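 KiNativ-type profiling in HeLa lysate (5 mg/mL total protein). Lysate preincubated 15 min with inhibitor at 50, 10, 2, 0.8 or 0 μM, then ATP or ADP acylphosphate probe added (5 μM final) for 10 min. Reaction stopped with urea and analysed by targeted MS, using up to four fragment ions per kinase peptide-probe conjugate. % inhibition calculated against untreated lysate. Duplicate reactions.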

Ephrin type-B receptor 4 = Ephrin type-B receptor 4 (Homo sapiens, UniProt P54760); test: Inhibition of EphB4 in human HeLa cells lysate pre incubated for 15 mins followed by ADP acyl phosphate probe addition and measured after 10 mins by LC-MS/MS analysis; assay type: subcellular
[4] = target: T2, Serine/threonine-protein kinase D3 (Homo sapiens) (UniProt O94806); test: Inhibition of PKD3 in human HeLa cells lysate at 2 uM pre incubated for 15 mins followed by ADP acyl phosphate probe addition and measured after 10 mins by LC-MS/MS analysis relative to control; assay type: subcellular; conditions: time 25.0 min
T2 sequence (whole entry): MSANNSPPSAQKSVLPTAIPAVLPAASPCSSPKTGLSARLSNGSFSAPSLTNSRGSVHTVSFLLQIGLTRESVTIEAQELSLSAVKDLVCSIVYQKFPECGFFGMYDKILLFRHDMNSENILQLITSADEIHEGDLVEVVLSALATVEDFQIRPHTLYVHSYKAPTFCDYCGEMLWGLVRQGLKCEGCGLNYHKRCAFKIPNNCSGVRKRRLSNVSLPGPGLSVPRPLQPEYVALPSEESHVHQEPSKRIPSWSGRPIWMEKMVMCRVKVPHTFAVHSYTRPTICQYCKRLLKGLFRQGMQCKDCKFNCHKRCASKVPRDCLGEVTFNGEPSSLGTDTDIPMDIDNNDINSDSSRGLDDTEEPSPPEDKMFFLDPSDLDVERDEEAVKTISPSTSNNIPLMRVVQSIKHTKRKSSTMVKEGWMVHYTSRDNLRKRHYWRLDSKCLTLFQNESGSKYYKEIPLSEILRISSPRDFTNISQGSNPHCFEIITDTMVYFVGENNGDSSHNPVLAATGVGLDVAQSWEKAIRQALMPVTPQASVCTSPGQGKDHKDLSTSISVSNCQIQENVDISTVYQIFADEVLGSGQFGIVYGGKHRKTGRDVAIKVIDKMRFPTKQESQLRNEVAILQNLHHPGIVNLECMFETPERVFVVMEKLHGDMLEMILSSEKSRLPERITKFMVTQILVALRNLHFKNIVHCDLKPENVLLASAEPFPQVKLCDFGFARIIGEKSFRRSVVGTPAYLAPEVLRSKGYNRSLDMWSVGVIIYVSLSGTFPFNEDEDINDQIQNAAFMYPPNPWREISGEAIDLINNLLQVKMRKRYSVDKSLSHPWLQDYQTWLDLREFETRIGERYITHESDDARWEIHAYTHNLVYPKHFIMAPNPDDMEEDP

[5] = target: T3, Phosphatidylinositol 5-phosphate 4-kinase type-2 alpha (Homo sapiens, UniProt P48426); test: Inhibition of PIP5K2A in human HeLa cells lysate pre incubated for 15 mins followed by ATP acyl phosphate probe addition and measured after 10 mins by LC-MS/MS analysis; assay type: subcellular
T3 sequence (P48426 whole entry): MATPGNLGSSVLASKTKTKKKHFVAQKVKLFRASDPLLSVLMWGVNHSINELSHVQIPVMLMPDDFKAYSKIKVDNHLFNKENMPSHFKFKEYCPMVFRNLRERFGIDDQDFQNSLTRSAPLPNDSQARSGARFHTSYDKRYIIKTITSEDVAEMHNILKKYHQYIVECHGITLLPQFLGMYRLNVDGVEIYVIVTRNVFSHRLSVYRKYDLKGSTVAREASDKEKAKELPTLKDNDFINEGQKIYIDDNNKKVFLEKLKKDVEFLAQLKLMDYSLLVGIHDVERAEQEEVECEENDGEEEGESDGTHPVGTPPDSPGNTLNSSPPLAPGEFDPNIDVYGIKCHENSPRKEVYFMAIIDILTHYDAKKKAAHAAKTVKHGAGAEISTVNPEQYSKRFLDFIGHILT

[6] = target: PAN2-PAN3 deadenylation complex subunit PAN3 (Homo sapiens, UniProt Q58A45); test: Inhibition of PAN3 in human HeLa cells lysate pre incubated for 15 mins followed by ADP acyl phosphate probe addition and measured after 10 mins by LC-MS/MS analysis; assay type: subcellular
[7] = Inhibition of HGK/MINK/TNIK in human HeLa cells lysate at 2 uM pre incubated for 15 mins followed by ATP acyl phosphate probe addition and measured after 10 mins by LC-MS/MS analysis relative to control; conditions: 25 min, condition cancer
eIF-2-alpha kinase GCN2 = eIF-2-alpha kinase GCN2 (Homo sapiens, UniProt Q9P2K8); test: Inhibition of GCN2 in human HeLa cells lysate at 10 uM pre incubated for 15 mins followed by ATP acyl phosphate probe addition and measured after 10 mins by LC-MS/MS analysis relative to control; assay type: subcellular; conditions: time 25.0 min

Chain of Serine/threonine-protein kinase ATR (Q13535 whole entry, looked up, the tested form may be a part): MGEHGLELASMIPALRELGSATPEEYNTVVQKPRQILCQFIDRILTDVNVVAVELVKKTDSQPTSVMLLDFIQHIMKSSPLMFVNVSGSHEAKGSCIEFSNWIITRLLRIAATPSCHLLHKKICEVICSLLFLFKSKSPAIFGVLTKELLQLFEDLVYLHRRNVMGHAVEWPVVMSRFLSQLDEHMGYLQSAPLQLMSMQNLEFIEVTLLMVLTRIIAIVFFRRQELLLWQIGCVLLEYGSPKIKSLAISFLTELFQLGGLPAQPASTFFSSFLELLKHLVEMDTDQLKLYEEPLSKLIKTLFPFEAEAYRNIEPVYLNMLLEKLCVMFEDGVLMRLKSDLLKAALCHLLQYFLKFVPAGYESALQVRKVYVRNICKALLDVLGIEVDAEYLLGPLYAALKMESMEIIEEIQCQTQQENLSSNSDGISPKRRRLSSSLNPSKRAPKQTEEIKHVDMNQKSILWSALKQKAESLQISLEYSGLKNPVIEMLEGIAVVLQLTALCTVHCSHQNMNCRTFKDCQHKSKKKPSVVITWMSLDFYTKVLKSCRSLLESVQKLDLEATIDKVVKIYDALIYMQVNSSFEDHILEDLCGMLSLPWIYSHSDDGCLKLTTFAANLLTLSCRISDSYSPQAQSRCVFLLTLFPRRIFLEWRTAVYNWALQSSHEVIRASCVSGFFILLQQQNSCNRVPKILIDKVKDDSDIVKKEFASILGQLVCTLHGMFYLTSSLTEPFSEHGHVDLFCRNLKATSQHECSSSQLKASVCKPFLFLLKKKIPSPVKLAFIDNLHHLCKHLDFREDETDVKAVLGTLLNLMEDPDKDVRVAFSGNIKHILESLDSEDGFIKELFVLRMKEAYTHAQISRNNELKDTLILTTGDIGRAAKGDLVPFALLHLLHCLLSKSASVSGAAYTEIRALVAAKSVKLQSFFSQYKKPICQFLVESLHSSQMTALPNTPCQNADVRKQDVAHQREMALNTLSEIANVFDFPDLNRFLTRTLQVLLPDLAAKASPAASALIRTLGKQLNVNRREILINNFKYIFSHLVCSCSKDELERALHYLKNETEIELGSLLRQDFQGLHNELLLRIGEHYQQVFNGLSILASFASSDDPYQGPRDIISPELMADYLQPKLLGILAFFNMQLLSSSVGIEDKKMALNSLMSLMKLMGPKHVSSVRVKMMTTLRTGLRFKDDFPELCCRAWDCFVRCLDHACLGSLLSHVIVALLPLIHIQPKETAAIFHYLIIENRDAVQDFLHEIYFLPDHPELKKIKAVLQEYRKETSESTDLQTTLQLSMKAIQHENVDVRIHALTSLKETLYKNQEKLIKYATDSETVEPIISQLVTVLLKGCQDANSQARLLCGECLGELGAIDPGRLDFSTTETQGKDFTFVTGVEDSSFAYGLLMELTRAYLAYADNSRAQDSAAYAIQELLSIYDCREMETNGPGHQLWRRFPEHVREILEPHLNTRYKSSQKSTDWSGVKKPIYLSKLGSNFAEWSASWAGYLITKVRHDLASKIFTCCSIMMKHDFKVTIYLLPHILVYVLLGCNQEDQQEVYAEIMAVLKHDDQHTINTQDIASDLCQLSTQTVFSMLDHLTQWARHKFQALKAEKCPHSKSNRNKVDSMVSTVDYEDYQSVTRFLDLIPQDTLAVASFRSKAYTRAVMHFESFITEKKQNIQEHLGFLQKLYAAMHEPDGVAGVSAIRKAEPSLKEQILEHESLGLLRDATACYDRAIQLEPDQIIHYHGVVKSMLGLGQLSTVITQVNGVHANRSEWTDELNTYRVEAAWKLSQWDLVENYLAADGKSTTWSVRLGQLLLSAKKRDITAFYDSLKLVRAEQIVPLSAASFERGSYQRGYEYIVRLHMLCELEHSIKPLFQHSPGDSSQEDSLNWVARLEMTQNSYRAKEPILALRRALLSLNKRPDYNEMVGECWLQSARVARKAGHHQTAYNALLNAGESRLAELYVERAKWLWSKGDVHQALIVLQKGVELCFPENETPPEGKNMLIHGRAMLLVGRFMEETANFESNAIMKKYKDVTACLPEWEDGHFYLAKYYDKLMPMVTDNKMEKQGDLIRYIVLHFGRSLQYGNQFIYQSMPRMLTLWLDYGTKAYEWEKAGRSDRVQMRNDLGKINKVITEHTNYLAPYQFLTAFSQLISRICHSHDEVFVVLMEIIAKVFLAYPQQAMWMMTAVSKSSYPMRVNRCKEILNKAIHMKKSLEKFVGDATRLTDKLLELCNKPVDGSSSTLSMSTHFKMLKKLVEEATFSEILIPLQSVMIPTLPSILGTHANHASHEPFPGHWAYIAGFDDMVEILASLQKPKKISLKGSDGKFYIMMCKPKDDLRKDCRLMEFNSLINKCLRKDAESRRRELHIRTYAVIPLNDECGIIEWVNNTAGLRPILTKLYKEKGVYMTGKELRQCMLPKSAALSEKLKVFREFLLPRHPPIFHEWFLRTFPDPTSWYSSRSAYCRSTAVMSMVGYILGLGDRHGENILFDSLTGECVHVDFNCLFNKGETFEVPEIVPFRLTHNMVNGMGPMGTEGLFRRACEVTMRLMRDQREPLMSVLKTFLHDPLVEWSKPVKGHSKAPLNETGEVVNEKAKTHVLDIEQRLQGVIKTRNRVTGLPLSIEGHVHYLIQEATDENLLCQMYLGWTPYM
Chain of PAN2-PAN3 deadenylation complex subunit PAN3 (Q58A45 whole entry, one chain of several): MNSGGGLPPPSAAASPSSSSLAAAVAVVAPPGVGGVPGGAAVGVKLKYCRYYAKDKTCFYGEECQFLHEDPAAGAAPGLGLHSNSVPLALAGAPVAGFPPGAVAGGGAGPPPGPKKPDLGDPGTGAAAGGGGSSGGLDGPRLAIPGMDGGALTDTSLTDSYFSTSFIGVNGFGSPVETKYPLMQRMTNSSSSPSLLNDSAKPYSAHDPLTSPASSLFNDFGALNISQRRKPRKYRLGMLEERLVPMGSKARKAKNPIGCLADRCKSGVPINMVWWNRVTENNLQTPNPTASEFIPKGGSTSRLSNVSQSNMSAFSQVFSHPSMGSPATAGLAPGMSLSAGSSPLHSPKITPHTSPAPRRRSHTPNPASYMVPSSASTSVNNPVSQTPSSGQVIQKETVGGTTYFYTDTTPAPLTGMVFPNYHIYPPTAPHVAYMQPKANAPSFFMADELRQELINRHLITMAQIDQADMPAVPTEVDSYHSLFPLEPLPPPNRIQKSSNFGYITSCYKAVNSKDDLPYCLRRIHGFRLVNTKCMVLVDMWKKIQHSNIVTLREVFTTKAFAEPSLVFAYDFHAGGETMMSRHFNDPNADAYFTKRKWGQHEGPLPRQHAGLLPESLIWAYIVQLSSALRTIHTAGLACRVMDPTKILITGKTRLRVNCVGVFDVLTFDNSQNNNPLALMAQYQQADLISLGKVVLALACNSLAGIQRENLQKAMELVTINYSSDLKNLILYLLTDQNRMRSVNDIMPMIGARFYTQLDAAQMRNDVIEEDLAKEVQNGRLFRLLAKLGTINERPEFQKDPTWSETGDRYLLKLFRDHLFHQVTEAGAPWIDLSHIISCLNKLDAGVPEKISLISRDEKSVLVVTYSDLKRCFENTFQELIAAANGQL
Chain of Ephrin type-B receptor 4 (P54760 whole entry): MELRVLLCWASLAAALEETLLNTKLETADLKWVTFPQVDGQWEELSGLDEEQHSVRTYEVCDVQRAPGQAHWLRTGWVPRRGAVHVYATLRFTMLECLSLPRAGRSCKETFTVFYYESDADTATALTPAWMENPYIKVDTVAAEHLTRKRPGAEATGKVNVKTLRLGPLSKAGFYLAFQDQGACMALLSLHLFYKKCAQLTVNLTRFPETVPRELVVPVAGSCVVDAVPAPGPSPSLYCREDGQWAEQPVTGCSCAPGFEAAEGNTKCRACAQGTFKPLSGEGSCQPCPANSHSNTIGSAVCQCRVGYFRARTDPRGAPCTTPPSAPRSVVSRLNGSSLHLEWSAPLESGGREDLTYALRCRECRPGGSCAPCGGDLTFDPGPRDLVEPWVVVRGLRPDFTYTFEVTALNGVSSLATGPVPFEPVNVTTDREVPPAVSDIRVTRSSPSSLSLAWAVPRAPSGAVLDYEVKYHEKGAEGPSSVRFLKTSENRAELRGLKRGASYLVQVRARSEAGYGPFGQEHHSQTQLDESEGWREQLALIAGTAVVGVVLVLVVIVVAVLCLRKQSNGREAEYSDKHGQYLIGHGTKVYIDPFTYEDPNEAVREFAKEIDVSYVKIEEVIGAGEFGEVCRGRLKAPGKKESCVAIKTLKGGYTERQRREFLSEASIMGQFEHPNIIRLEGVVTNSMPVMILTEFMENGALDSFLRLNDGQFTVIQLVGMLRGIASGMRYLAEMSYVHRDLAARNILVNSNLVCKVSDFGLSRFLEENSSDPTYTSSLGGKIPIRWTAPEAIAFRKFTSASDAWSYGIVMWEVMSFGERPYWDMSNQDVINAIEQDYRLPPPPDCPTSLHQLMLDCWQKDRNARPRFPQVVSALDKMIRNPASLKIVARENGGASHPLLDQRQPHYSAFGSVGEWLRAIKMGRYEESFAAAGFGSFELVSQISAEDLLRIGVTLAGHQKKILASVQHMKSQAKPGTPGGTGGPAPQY
Chain of Tyrosine-protein kinase Lyn (P07948 whole entry): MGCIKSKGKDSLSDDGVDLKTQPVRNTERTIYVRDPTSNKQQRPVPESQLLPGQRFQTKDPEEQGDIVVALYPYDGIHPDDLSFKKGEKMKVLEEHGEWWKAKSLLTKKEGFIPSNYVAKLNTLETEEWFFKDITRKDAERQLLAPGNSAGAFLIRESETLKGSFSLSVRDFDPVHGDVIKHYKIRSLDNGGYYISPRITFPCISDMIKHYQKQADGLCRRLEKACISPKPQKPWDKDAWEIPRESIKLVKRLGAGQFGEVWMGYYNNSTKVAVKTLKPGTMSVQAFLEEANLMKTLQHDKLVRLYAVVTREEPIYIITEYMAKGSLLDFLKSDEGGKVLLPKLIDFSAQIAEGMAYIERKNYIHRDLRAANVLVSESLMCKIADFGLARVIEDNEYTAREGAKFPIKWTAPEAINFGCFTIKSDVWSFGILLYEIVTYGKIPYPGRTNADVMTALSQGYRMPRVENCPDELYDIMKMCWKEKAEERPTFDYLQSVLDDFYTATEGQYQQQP

## CCOc1cc(N2CCC(O)CC2)ccc1Nc1ncc2c(n1)N(C)c1ccccc1C(=O)N2C
[1]
  IC50: > 50 µM
[2]
  inhibition: 19.1%
[3]
  inhibition: 25.9%
Ephrin type-B receptor 4
  IC50: > 50 µM
[4]
  inhibition: 5.5%
[5]
  IC50: > 50 µM
[6]
  IC50: > 50 µM
[7]
  inhibition at 2 µM: -5.2%
eIF-2-alpha kinase GCN2
  inhibition: -0.6%
